Measured values reported in ChEMBL document CHEMBL1126076, “Synthesis and thromboxane A2/prostaglandin H2 receptor antagonistic activity of phenol derivatives” (J Med Chem, 1992).
Blank lines part the entries; values can stand above or below the compound they belong to.

Experiments:
[1] = tested on: Thromboxane A2 receptor (Cavia porcellus); experiment: Inhibition of specific binding of [3H]U-46619 to TXA2/PGH2 receptor in guinea pig platelet membrane
[2] = tested on: Cavia porcellus; experiment: The compound was tested in vivo for the inhibition of U-46619-induced bronchoconstriction in guinea pig, 1 hr after oral administration at a dose of 5 mg/Kg.; assay type: functional; conditions: PIG1, po
How it was run: (§1)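 Guinea pigs received drug suspended in 5% gum arabic orally 1 h before U-46619 challenge. The result is percent inhibition of bronchoconstriction versus control, tested with Dunnett's test.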

[3] = species on record: Homo sapiens; experiment: Concentration required to reduced U-46619-induced aggregation of human platelet by 50%.; assay type: functional
How it was run: (§2)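 Healthy male volunteers, medication-free for at least 10 days, gave blood into 3.8% sodium citrate. PRP was adjusted to 400000 platelets/µL with PPP, preincubated at 37 °C for 2 min, then given drug or vehicle for 2 min. Aggregation was triggered with submaximal U-46619 (1–3 µM) and read photometrically (Born).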

[4] = species on record: Oryctolagus cuniculus; experiment: Concentration required to reduced U-46619-induced contraction of the rabbit aorta by 50%.; assay type: functional
[5] = species on record: Oryctolagus cuniculus; experiment: Concentration required to reduced U-46619-induced contraction of the rabbit aorta by 50%.(values in parentheses are 95% confidence limits); assay type: functional
[6] = species on record: Homo sapiens; experiment: Concentration required to reduced U-46619-induced aggregation of human platelet by 50%.(values in parentheses are 95% confidence limits); assay type: functional
How it was run: as §2

[7] = tested on: Rattus norvegicus; experiment: The compound was tested in vivo for the inhibition of U-46619-induced bronchoconstriction in rat, 1 hr after oral administration at a dose of 5 mg/Kg.; assay type: functional
How it was run: (§3)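 Male Sprague-Dawley rats received drug suspended in 5% gum arabic orally 1 h before U-46619 (30 µg/kg, iv). Bronchoconstriction was recorded by the Konzett-Rössler method and expressed as percent inhibition versus control, tested with Dunnett's test.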

[8] = tested on: Rattus norvegicus; experiment: The compound was tested in vivo for the inhibition of U-46619-induced bronchoconstriction in rat, 1 hr after oral administration at a dose of 1.25 mg/Kg.; assay type: functional
How it was run: as §3

[9] = tested on: Cavia porcellus; experiment: The compound was tested in vivo for the inhibition of U-46619-induced bronchoconstriction in guinea pig, 1 hr after oral administration at a dose of 0.31 mg/Kg.; assay type: functional; conditions: PIG1, po
How it was run: as §1

[10] = species on record: Cavia porcellus; experiment: Compound was evaluated for inhibition of specific binding of [3H]U-46619 to guinea pig platelet membrane.; assay type: functional
How it was run: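 Guinea pig blood was drawn by cardiac puncture into 0.315% citrate plus 1 mM aspirin (final). PRP platelets were washed in 25 mM Tris-HCl/5 mM MgCl2 pH 7.4, sonicated, and the 100000 g pellet used at 1 mg/mL protein. Membranes were incubated with 4 nM [3H]U-46619 and drug at 25 °C for 30 min, then filtered and counted. The IC50 is for specific binding, with 2–6 replicates per dose.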

[11] = tested on: Cavia porcellus; experiment: The compound was tested in vivo for the inhibition of U-46619-induced bronchoconstriction in guinea pig, 1 hr after oral administration at a dose of 1.25 mg/Kg.; assay type: functional; conditions: PIG1, po
How it was run: as §1

[12] = species on record: Homo sapiens; experiment: Concentration required to reduced U-46619-induced aggregation of human platelet by 50%; assay type: functional
How it was run: as §2

[13] = tested on: Cavia porcellus; experiment: compound was tested in vivo for the inhibition of U-46619-induced bronchoconstriction in guinea pig, 1 hr after oral administration at a dose of 1.25 mg/Kg.; assay type: functional; conditions: PIG1, po
How it was run: as §1

[14] = tested on: Cavia porcellus; experiment: Compound was tested in vivo for the inhibition of U-46619-induced bronchoconstriction in guinea pig, 1 hr after oral administration at a dose of 5 mg/Kg.; assay type: functional; conditions: PIG1, po, read-out: Inhibition
How it was run: as §1

[15] = tested on: Rattus norvegicus; experiment: Compound was tested in vivo for the inhibition of U-46619-induced bronchoconstriction in rat, 1 hr after oral administration at a dose of 5 mg/Kg.; assay type: functional; conditions: read-out: Inhibition
How it was run: as §3

[16] = species on record: Oryctolagus cuniculus; experiment: Concentration required to reduced U-46619-induced contraction of the rabbit aorta by 50%; assay type: functional

Structure (SMILES): Cc1c(C)c(C=O)c(C)c(C(CCCCCC(=O)O)c2ccccc2)c1O (stereo unspecified)
inhibition in vivo at 5 mg/kg [2]: 30%
IC50 [3]: 1400 nM
IC50 [4]: 190 nM

Structure (SMILES): Cc1c(C)c(CO)c(C)c(C(CCCCCC(=O)O)c2ccccc2)c1O (stereo unspecified)
IC50 [1]: 820 nM

Structure (SMILES): Cc1c(C)c(C(=O)O)c(C)c(C(CCCCCC(=O)O)c2ccc(F)cc2)c1O (stereo unspecified)
IC50 [1]: 3200 nM

Structure (SMILES): Cc1c(C)c(Cl)c(C)c(C(CCCCCC(=O)O)c2ccc(F)cc2)c1O (stereo unspecified)
IC50 [1]: 840 nM

Structure (SMILES): COCc1c(C)c(C)c(O)c(C(CCCCCC(=O)O)c2ccc(F)cc2)c1C (stereo unspecified)
IC50 [1]: 340 nM

Structure (SMILES): Cc1cc(C)c(C(CCCCCC(=O)O)c2ccc(F)cc2)c(O)c1C (stereo unspecified)
IC50 [1]: 450 nM

Structure (SMILES): Cc1c(C)c(CO)c(C)c(C(CCCCCC(=O)O)c2ccc(F)cc2)c1O (stereo unspecified)
IC50 [5]: 32 nM
IC50 [6]: 79 nM
inhibition in vivo at 5 mg/kg [7]: < 65%
inhibition in vivo at 1.25 mg/kg [8]: < 40%
IC50 [1]: 32 nM
inhibition in vivo at 0.31 mg/kg [9]: 57%

Structure (SMILES): Cc1c(C)c(C=O)c(C)c(C(CCCCCC(=O)O)c2ccc(F)cc2)c1O (stereo unspecified)
inhibition in vivo at 5 mg/kg [2]: 84%
IC50 [3]: 310 nM
IC50 [10]: 4.4 nM
inhibition in vivo at 5 mg/kg [7]: 68%
inhibition in vivo at 1.25 mg/kg [8]: < 54%
inhibition in vivo at 0.31 mg/kg [9]: 33%
inhibition in vivo at 1.25 mg/kg [11]: < 67%
IC50 [4]: 10 nM

Structure (SMILES): Cc1c(O)c(C(CCCCCC(=O)O)c2ccc(F)cc2)c(C)c2c1CC(=O)C2 (stereo unspecified)
inhibition in vivo at 5 mg/kg [2]: < 42%
IC50 [1]: 79 nM

Structure (SMILES): CC(=O)c1c(C)c(C)c(O)c(C(CCCCCC(=O)O)c2ccc(F)cc2)c1C (stereo unspecified)
IC50 [5]: 270 nM
IC50 [6]: 69 nM
inhibition in vivo at 5 mg/kg [2]: 76%
IC50 [10]: 80 nM
inhibition in vivo at 5 mg/kg [7]: 42%
IC50 [1]: 80 nM
inhibition in vivo at 1.25 mg/kg [11]: 22%

Structure (SMILES): Cc1cc(C)c(O)c(C(CCCCCC(=O)O)c2ccc(F)cc2)c1C (stereo unspecified)
IC50 [1]: 240 nM

Structure (SMILES): Cc1c(C)c2c(c(C(CCCCCC(=O)O)c3ccc(F)cc3)c1O)CCC2 (stereo unspecified)
IC50 [1]: 160 nM

Structure (SMILES): Cc1c(C)c(Br)c(C)c(C(CCCCCC(=O)O)c2ccc(F)cc2)c1O (stereo unspecified)
IC50 [1]: 200 nM

Structure (SMILES): Cc1c(C)c(C(CCCCCC(=O)O)c2ccc(F)cc2)c(O)c(C)c1CO (stereo unspecified)
IC50 [1]: 650 nM

Now from value to compound, other results behind:

IC50 [1]: 130 nM
Structure (SMILES): Cc1c(C)c(C)c(C(CCCCCC(=O)O)c2ccc(F)cc2)c(O)c1C (stereo unspecified)

IC50 [12]: 310 nM
IC50 [1]: 49 nM
IC50 [16]: 230 nM
Structure (SMILES): Cc1c(O)c(C(CCCCCC(=O)O)c2ccc(F)cc2)c(C)c2c1CCC2 (stereo unspecified)
inhibition in vivo at 1.25 mg/kg [13]: 37%
inhibition in vivo at 5 mg/kg [14]: 76%
inhibition in vivo at 5 mg/kg [15]: 48%

IC50 [5]: 27 nM
IC50 [6]: 78 nM
IC50 [10]: 13 nM
IC50 [1]: 13 nM
Structure (SMILES): Cc1c(C)c2c(c(C(CCCCCC(=O)O)c3ccc(F)cc3)c1O)CCC2=O (stereo unspecified)
inhibition in vivo at 5 mg/kg [2]: < 95%
inhibition in vivo at 5 mg/kg [7]: 78%
inhibition in vivo at 1.25 mg/kg [8]: < 50%
inhibition in vivo at 0.31 mg/kg [9]: -3%
inhibition in vivo at 1.25 mg/kg [11]: 59%

IC50 [1]: 190 nM
Structure (SMILES): CCCCC(=O)c1c(C)c(C)c(O)c(C(CCCCCC(=O)O)c2ccc(F)cc2)c1C (stereo unspecified)

IC50 [1]: 250 nM
Structure (SMILES): CC(=O)c1c(C)c(C)c(C(CCCCCC(=O)O)c2ccc(F)cc2)c(O)c1C (stereo unspecified)

IC50 [1]: 76 nM
Structure (SMILES): Cc1c(C)c2c(c(C(CCCCCC(=O)O)c3ccc(F)cc3)c1O)CCCC2=O (stereo unspecified)

IC50 [1]: 250 nM
Structure (SMILES): Cc1c(C)c(CCO)c(C)c(C(CCCCCC(=O)O)c2ccc(F)cc2)c1O (stereo unspecified)

IC50 [3]: 640 nM
IC50 [1]: 62 nM
IC50 [4]: 120 nM
Structure (SMILES): O=C(O)Cc1ccc(CCNS(=O)(=O)c2ccc(Cl)cc2)cc1 [DALTROBAN]
inhibition in vivo at 5 mg/kg [2]: < 84%
inhibition in vivo at 5 mg/kg [7]: < 73%
inhibition in vivo at 1.25 mg/kg [11]: 36%
